Test results published in ChEMBL document CHEMBL2203197, “Design and synthesis of 2-aminothiazole based antimicrobials targeting MRSA” (2012).
≈ marks a conversion by molar mass, not a printed value.

Assays:
Type in all cases: functional
Escherichia coli = assay: Antibacterial activity against Escherichia coli C600 N/puc19 after 24 hrs by CLSI broth microdilution method; conditions: C600 N/puc19, 24 h
Method in brief: (§1)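 Broth microdilution per CLSI in cation-adjusted Mueller–Hinton broth. MIC was taken as the lowest concentration inhibiting visible growth (turbidity).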

Staphylococcus aureus [1] = assay: Antibacterial activity against methicillin-resistant Staphylococcus aureus UAMS-1 after 24 hrs by CLSI broth microdilution method; conditions: UAMS-1, 24 h
Method in brief: (§2)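 Broth microdilution per CLSI in cation-adjusted Mueller–Hinton broth. Plates were incubated 24 h at 37 °C. MIC was taken as the lowest concentration that inhibited growth, judged by turbidity.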

Staphylococcus aureus [2] = assay: Antibacterial activity against methicillin-resistant Staphylococcus aureus RN8175 after 24 hrs by CLSI broth microdilution method; conditions: RN8175, 24 h; method in brief: as §2
Staphylococcus aureus [3] = assay: Antibacterial activity against methicillin-resistant Staphylococcus aureus USA-300 after 24 hrs by CLSI broth microdilution method; conditions: USA-300, 24 h; method in brief: as §2
Acinetobacter baumannii = assay: Antibacterial activity against Acinetobacter baumannii UNMC 8872 after 24 hrs by CLSI broth microdilution method; conditions: UNMC 8872, 24 h; method in brief: as §1

Row | SMILES | MIC (Escherichia coli) | MIC (Staphylococcus aureus [1]) | MIC (Staphylococcus aureus [2]) | MIC (Staphylococcus aureus [3]) | MIC (Acinetobacter baumannii)
1 | Nc1nc(-c2ccc3ccccc3c2)cs1 | > 256 µg/mL | 256 µg/mL (≈ 1130 µM) | > 256 µg/mL | > 256 µg/mL | 
2 | COc1ccc(-c2csc(N)n2)cc1 | > 256 µg/mL |  | > 256 µg/mL | > 256 µg/mL | 
3 | Nc1nc(-c2cc3ccccc3o2)cs1 | > 256 µg/mL | 256 µg/mL (≈ 1180 µM) | > 256 µg/mL | > 256 µg/mL | 
4 | O=S(=O)(Nc1nc(-c2ccccc2Br)cs1)c1ccccc1 | > 256 µg/mL |  | 32 µg/mL (≈ 81 µM) | 128 µg/mL (≈ 324 µM) | 
5 | Nc1nc(-c2cccc(-c3cccc(C(=O)O)c3)c2)cs1 | > 256 µg/mL |  | > 256 µg/mL | > 256 µg/mL | > 256 µg/mL
6 | Nc1nc(-c2cccc(-c3ccc(C(=O)O)cc3)c2)cs1 | > 256 µg/mL |  | > 256 µg/mL | > 256 µg/mL | > 256 µg/mL
7 | COC(=O)c1ccccc1-c1cccc(-c2csc(N)n2)c1 | > 256 µg/mL | > 256 µg/mL | > 256 µg/mL | > 256 µg/mL | 
8 | CCOC(=O)COc1cccc(-c2cccc(-c3csc(N)n3)c2)c1 | > 256 µg/mL |  | > 256 µg/mL | > 256 µg/mL | 
9 | CCOC(=O)COc1ccc(-c2cccc(-c3csc(N)n3)c2)cc1 | > 256 µg/mL |  | 256 µg/mL (≈ 722 µM) | > 256 µg/mL | 
10 | CCOC(=O)CCc1ccc(-c2cccc(-c3csc(N)n3)c2)cc1 | > 256 µg/mL |  | 256 µg/mL (≈ 726 µM) | > 256 µg/mL | 
11 | Nc1nc(-c2cccc(-c3cccc(OC(F)(F)F)c3)c2)cs1 | > 256 µg/mL |  | 4 µg/mL (≈ 11.9 µM) | 8 µg/mL (≈ 23.8 µM) | 
12 | O=S(=O)(Nc1nc(-c2ccc(Br)cc2)cs1)c1ccccc1 | > 256 µg/mL |  | 16 µg/mL (≈ 40.5 µM) | 64 µg/mL (≈ 162 µM) | > 256 µg/mL
13 | CCOC(=O)c1cccc(-c2cccc(-c3csc(N)n3)c2)c1 | > 256 µg/mL |  | > 256 µg/mL | > 256 µg/mL | > 256 µg/mL
14 | Nc1nc(-c2ccc(-c3cccc(OC(F)(F)F)c3)cc2)cs1 | > 256 µg/mL |  | 2 µg/mL (≈ 5.95 µM) | > 256 µg/mL | 
15 | CCOC(=O)c1cccc(-c2ccccc2-c2csc(N)n2)c1 | > 256 µg/mL |  | 32 µg/mL (≈ 98.6 µM) | 256 µg/mL (≈ 789 µM) | > 256 µg/mL
16 | Nc1nc(-c2ccccc2-c2cccc(OC(F)(F)F)c2)cs1 | > 256 µg/mL |  | 16 µg/mL (≈ 47.6 µM) | 16 µg/mL (≈ 47.6 µM) | 

Row | SMILES | MIC (Escherichia coli) | MIC (Staphylococcus aureus [1]) | MIC (Staphylococcus aureus [2]) | MIC (Staphylococcus aureus [3]) | MIC (Acinetobacter baumannii)
17 | CC(=O)OCC1=C(C(=O)O)N2C(=O)[C@@H](NC(=O)c3cccc(-c4csc(N)n4)c3)C2SC1 (stereo not given in full) | > 256 µg/mL | 256 µg/mL (≈ 539 µM) | 16 µg/mL (≈ 33.7 µM) | 256 µg/mL (≈ 539 µM) | 
18 | O=S(=O)(Nc1nc2c(s1)CCCC2)c1cccc(C(F)(F)F)c1 | > 256 µg/mL | > 256 µg/mL | > 256 µg/mL | > 256 µg/mL | 
19 | CCOC(=O)c1cccc(-c2ccc3sc(N)nc3c2)c1 | > 256 µg/mL | > 256 µg/mL | > 256 µg/mL | > 256 µg/mL | 
20 | Nc1nc2cc(-c3cccc(OC(F)(F)F)c3)ccc2s1 | > 256 µg/mL |  | 8 µg/mL (≈ 25.8 µM) | 8 µg/mL (≈ 25.8 µM) | 
21 | Nc1nc2ccc(-c3cccc(OC(F)(F)F)c3)cc2s1 | > 256 µg/mL |  | 8 µg/mL (≈ 25.8 µM) | 16 µg/mL (≈ 51.6 µM) | 
22 | Nc1nc(-c2ccc(OC(F)(F)F)cc2)cs1 | > 256 µg/mL |  | 64 µg/mL (≈ 246 µM) | 64 µg/mL (≈ 246 µM) | 
23 | Nc1nc(-c2ccc(N3CCOCC3)cc2)cs1 | > 256 µg/mL | 128 µg/mL (≈ 490 µM) | 256 µg/mL (≈ 980 µM) | > 256 µg/mL | 
24 | Fc1cccc(Nc2nc(-c3ccc(N4CCOCC4)cc3)cs2)c1 | > 256 µg/mL | 256 µg/mL (≈ 720 µM) | > 256 µg/mL | > 256 µg/mL | 
25 | Nc1nc(-c2ccc(N3CCCC3)cc2)cs1 | > 256 µg/mL | 256 µg/mL (≈ 1040 µM) | > 256 µg/mL | > 256 µg/mL | 
26 | Fc1cccc(Nc2nc(-c3ccc(N4CCCC4)cc3)cs2)c1 | > 256 µg/mL | 2 µg/mL (≈ 5.89 µM) | > 256 µg/mL | > 256 µg/mL | 
27 | Fc1cccc(Nc2nc(-c3cccc(Br)c3)cs2)c1 | > 256 µg/mL | 2 µg/mL (≈ 5.73 µM) | 4 µg/mL (≈ 11.5 µM) | 4 µg/mL (≈ 11.5 µM) | 
28 | O=S(=O)(Nc1nc(C23CC4CC(CC(C4)C2)C3)cs1)c1cccc(C(F)(F)F)c1 | > 256 µg/mL | 128 µg/mL (≈ 289 µM) | > 256 µg/mL | > 256 µg/mL | 
29 | O=S(=O)(Nc1nc(-c2ccccc2F)cs1)c1ccccc1 | > 256 µg/mL |  | 32 µg/mL (≈ 95.7 µM) | 128 µg/mL (≈ 383 µM) | 
30 | COC(=O)c1cccc(-c2csc(N)n2)c1 | > 256 µg/mL |  | > 256 µg/mL | > 256 µg/mL | 
31 | COC(=O)c1ccc(-c2csc(N)n2)cc1 | > 256 µg/mL |  | 128 µg/mL (≈ 546 µM) | > 256 µg/mL | 
32 | CO/N=C(\C(=O)N[C@@H]1C(=O)N2C(C(=O)O)=C(CSc3nc(=O)c(O)nn3C)CS[C@H]12)c1csc(N)n1 [CEFTRIAXONE] | 2 µg/mL (≈ 3.61 µM) | 8 µg/mL (≈ 14.4 µM) | 16 µg/mL (≈ 28.9 µM) | 128 µg/mL (≈ 231 µM) | 8 µg/mL (≈ 14.4 µM)
